# Screening results: PubChem BioAssay, Sanford-Burnham Center for Chemical Genomics
# Compounds with a hit are over-represented: about 2.3% of the library has one in this group of screens.
# SKN-1 block: blocks SKN-1 activity in C. elegans; AID 624304; inhibition, % at 21.8 µM; C. elegans VP596 Pgst-4::GFP/RFP ratio, acrylamide-induced, 24 h; 360,000 tested, 0.49% active;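 active means interference check ratio from 0.5 to 1.5 plus GFP to RFP signal ratio inhibition reaching or exceeding a fixed threshold, cut at about 30% in these data, passing the limit was not always enough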
# MPTP block: blocks calcium-induced mitochondrial swelling. isolated mouse mitochondria, Ca2+ swelling absorbance, 30 min. inhibition, % at 10 µM. 360,000 tested, 1.4% active. AID 602449;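 active means inhibition of 50% or more, scaled per plate between neutral and stimulator controls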;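 further: 0% = DMSO wells given calcium and 100% = 1 mM EGTA wells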
# ATG4B inhibitor: inhibitors of human ATG4B cysteine protease; Q9Y4P1; ATG4B cleavage of LC3-PLA2, NBD-HPC fluorescence, 1 h; inhibition, % at 8.33 µM; 340,000 tested, 0.51% active; in the data active means inhibition above about 40%
# Target sequence (Q9Y4P1 whole entry, looked up): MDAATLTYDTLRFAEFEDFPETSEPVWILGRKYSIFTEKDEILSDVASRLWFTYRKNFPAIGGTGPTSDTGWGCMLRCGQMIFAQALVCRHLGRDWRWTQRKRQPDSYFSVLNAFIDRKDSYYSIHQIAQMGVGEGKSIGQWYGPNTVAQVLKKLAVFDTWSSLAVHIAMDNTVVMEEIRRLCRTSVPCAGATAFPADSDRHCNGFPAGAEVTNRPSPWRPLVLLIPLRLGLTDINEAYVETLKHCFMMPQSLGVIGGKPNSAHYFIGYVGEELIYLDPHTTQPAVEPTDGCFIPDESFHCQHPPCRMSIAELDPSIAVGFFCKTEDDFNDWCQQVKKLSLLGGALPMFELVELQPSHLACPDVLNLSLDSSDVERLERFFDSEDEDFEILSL
# MT1-MMP act inh: inhibitors of human MT1-MMP activation; 360,000 tested, 0.061% active; GFP/RFP ratio change, % at 20 µM; AID 651647; P50281; HT1080 RFP-PRO-GFP cells, GFP/RFP ratio fluorescence, overnight; percent of plate control window, DMSO zero;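 active means GFP/RFP ratio change of at least 30% with cell ATP level not reduced by more than half and red fluorescence within 50% of control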
#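 Test system: HT1080 cells expressing an RFP-PRO-GFP fluorescent reporter construct / Compound dosing: single-point 20 µM compound, 1% DMSO / Schedule: cells overnight before dosing, compound overnight, 37 °C, 5% CO2 / Evaluation: GFP/RFP fluorescence ratio / Control set: DMSO and RFP-L50D-GFP cell wells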
# ATG4B conf: confirmation of human ATG4B inhibitors; shares compounds with ATG4B inhibitor; ATG4B protease fluorescent substrate cleavage assay; inhibition, % at 8.33 µM; 320 tested, 92% active; AID 504757; in the data active means inhibition above about 39%
# PLA2 ctr: inhibits human PLA2, flagging false ATG4B inhibitors; purified PLA2, NBD-C6-HPC fluorescence, 45 min; shares compounds with ATG4B inhibitor; inhibition, % at 8.33 µM; 1,600 tested, 66% active; in the data active means inhibition above about 50%
# Target sequence (P04054 whole entry, looked up): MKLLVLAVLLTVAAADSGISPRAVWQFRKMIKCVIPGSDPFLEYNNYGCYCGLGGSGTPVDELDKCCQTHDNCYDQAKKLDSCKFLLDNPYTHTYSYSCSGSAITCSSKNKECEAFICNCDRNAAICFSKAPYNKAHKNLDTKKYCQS
# * = called active by the depositor; x = no result shown.
SMILES,SKN-1 block,MPTP block,ATG4B inhibitor,MT1-MMP act inh,PLA2 ctr,others
O=c1c2cc3c(cc2[nH]c(=S)n1C1CCN(Cc2ccccc2)CC1)OCO3,-8.5,-1.5,58.9*,5.6,62.1*,
CCCNc1c(F)c(F)c2c(C)c3ccccc3nc2c1F,39.0*,-1.5,11.5,-63.8,x,
Cc1ccc(-n2nnnc2SCC(=O)Nc2ccccc2N2CCCCC2)cc1C,17.8,30.2,12.3,-7.4,x,
Brc1ccc2[nH]c3c(N4CCc5ccccc5C4)ncnc3c2c1,x,x,48.0*,x,63.4*,
Cc1ccc(C)c(CNC(=O)Nc2ccccc2)c1,11.9,1.8,48.9*,-1.5,50.5*,
c1ccc(OCc2nc3ccccc3s2)cc1,48.5*,1.3,2.1,0.2,x,
N#Cc1cnn(-c2nc(SCc3ccccc3)nc3sc4c(c23)CCCC4)c1N,5.5,5.6,42.7*,-5.8,58.6*,
CC(C)NC(=O)C1CCN(c2ccc(S(=O)(=O)N3CCOCC3)cc2Cl)CC1,-5.9,1.1,-3.2,2.0,x,
COc1ccccc1C(=O)Oc1ccc(C(C)(C)C)cc1,10.6,2.6,42.4*,-2.0,50.3*,
Cc1cc(C)n2c(NC3CCCC3)c(-c3cc4ccccc4o3)nc2n1,13.8,0.6,x,-0.2,x,
COCOCCn1cc(CN2CCS(=O)(=O)N(Cc3ccc(-c4cccc(N(C)C)c4)cc3)C(C(C)C)C2=O)nn1 (stereo not drawn),35.7*,-2.0,x,2.6,x,
O=C(CCSCc1cccc(Cl)c1)NCCC1=CCCCC1,3.4,20.9,46.4*,5.1,25.0,
Cc1ccccc1CN1CCC(N2CCC(C(=O)NCC3CCCO3)CC2)CC1 (stereo not drawn),-10.1,1.9,-4.7,2.5,x,
O=c1c2ccccc2nc(SCc2ccc([N+](=O)[O-])cc2)n1-c1ccccc1,13.6,-0.3,40.0*,-8.3,49.7,
O=C(O)c1ccc(CSc2nc3ccccc3c(=O)n2-c2ccccc2)cc1,-7.7,0.1,40.9*,-1.8,58.7*,
O=C1CCC(C(=O)Nc2cccc(S(=O)(=O)N3CCOCC3)c2)N1 (stereo not drawn),13.9,-2.2,2.0,5.9,x,
CCOC(=O)[C@@H]1[C@H]2COc3cc(OC)ccc3[C@@H]2N2C(=O)N(c3ccc(C(F)(F)F)cc3)C(=O)[C@@]12C,7.5,0.7,-8.2,-0.1,x,
O=C(COc1ccccc1Cl)N1CCN(c2ccccn2)CC1,-18.0,-0.7,91.9*,6.0,-4.7,
COc1cc(C=O)ccc1OCc1cccc(Br)c1,5.1,1.1,4.5,-1.0,x,
O=C(CNCCc1ccc(Cl)cc1Cl)NCc1ccco1,10.1,-0.1,41.1*,0.1,44.8,ATG4B conf=65.9*
COC(=O)C1=C(C)N(Cc2cccnc2)C(=O)/C1=C\c1sccc1C,4.7,1.9,42.5*,-3.0,53.7*,
CC(C)C[C@H](NC(=O)[C@H](Cc1ccccc1)n1c(=O)[nH]c2ccccc2c1=O)C(=O)N1CCC[C@H]1C(=O)O,1.2,-2.6,0.7,-0.9,x,
CC1CCCN(C(=O)c2ccc3c(=O)n(Cc4ccc5c(c4)OCO5)c(=S)[nH]c3c2)C1 (stereo not drawn),-6.0,41.4,85.2*,4.1,62.4*,
Cc1ccc(/C=c2\sc3nc(-c4ccccc4Br)nn3c2=O)o1,20.3,-0.8,48.0*,-15.5,-6.6,
Cc1cc(C)c2cc(C#N)c(NCCCN)nc2c1,1.3,-1.3,x,15.1,x,
SMILES,SKN-1 block,MPTP block,ATG4B inhibitor,MT1-MMP act inh,PLA2 ctr,others
CC(=O)N1CCN(c2ccc(NC(=O)c3ccccc3Cl)cc2)CC1,13.4,0.2,2.7,0.9,x,
CCOc1ccc(C(C)=O)cc1COc1cccnc1[N+](=O)[O-],15.2,-1.1,-2.3,-1.8,x,
Cc1ccc(C(=O)c2c(NC(=O)c3ccccc3C)sc(C)c2C)cc1,-14.3,2.7,63.2*,-10.9,49.7,
CCc1ccc(NC(=O)CCC(=O)N2CCSc3ccccc32)cc1,3.1,-2.7,16.0,4.3,x,
COc1ccc(-c2cnnc(N/N=C/c3ccc(C)o3)n2)cc1,13.4,-0.1,-4.1,5.8,x,
Cc1cccc(Oc2ccc(NC(=O)c3ccccc3C(=O)O)cc2)c1C,-1.2,0.2,69.5*,-3.1,69.5*,
CCN(c1ccccc1)c1nc2ccsc2c(=O)s1,0.8,-0.3,19.6,-7.4,x,
O=C(CN1C(=O)COc2ccc(S(=O)(=O)N3CCOCC3)cc21)NCc1ccccn1,-9.2,0.3,-0.3,-6.2,x,
O=C(CCCn1c(=S)[nH]c2cc3c(cc2c1=O)OCO3)N1CCN(c2ccccc2)CC1,7.4,3.7,38.0,4.5,x,
O=C1C(=C(c2ccccc2)c2ccccc2)Nc2ccccc21,61.3,3.0,42.7*,11.1,50.0*,
CC1C=CCC2C(=O)N(c3cc(Cl)ccc3O)C(=O)C12 (stereo not drawn),9.9,0.8,-10.7,-1.5,x,
CC(=O)Nc1ccc(S(=O)(=O)N(C)CC(=O)N/N=C/c2cccs2)cc1,-3.9,-1.3,5.8,-0.2,x,
Cc1ccc(S(C)(=O)=O)cc1C(=O)NC(C)C1CC2CCC1C2 (stereo not drawn),5.4,-1.3,-4.0,2.4,x,
CC(C)(C)c1ccc2c(c1)C(=O)c1ccccc1C2=O,18.3,4.6,44.5*,2.4,37.9,ATG4B conf=67.5*
O=C(c1ccccn1)N1CCCC(N2CCN(c3ccccc3)CC2)C1 (stereo not drawn),12.0,-3.0,-1.5,0.4,x,
CCn1c(C)c(C)c2cc(C(=O)N3CCc4ccccc4C3)ccc21,42.2*,42.4,71.8*,-5.3,73.8*,
CCOC(=O)c1ccc(NC(=O)Nc2ccc(Cl)cn2)cc1,5.6,15.4,-13.0,1.9,x,
O=C(NCc1ccccc1)N1CCN(c2ccc(Cl)c(Cl)c2)CC1,-15.3,3.6,8.4,-0.3,x,
COC(=O)C1=C(C)NC(C)=C(C(=O)OC)C1C(=O)OCC(=O)c1ccc(Br)cc1,-0.3,-0.9,-9.8,1.4,x,
O=C(COc1ccccc1)NS(=O)(=O)c1ccc(Cl)cc1,-1.2,-0.5,0.9,3.1,x,
Cc1ccc(-c2csc(NC(=O)c3cccc(C)c3)c2C(=O)O)cc1,11.4,6.6,44.6*,3.6,51.8*,
O=C1NC[C@H](CCCCN2CCN(CCC3CCCCC3)C(=O)C2=O)N(CCc2ccc(O)cc2)C1=O,15.5,-0.7,x,-0.9,x,
O=C1Nc2cc(C(=O)N3CCc4ccccc4C3)ccc2S/C1=C\c1ccccc1,-4.3,1.7,72.5*,-2.7,78.4*,
